Assay results: the EternaBench riboswitch data

Test system: MS2 coat protein
Test: apparent Kd, MS2 coat protein; higher = weaker binding; RNA-MaP array; FMN 200 µM where present
Procedure, shortened: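 Designs were transcribed by stalled E. coli RNA polymerase on Illumina sequencing-chip clusters. They were titrated with SNAP-549-labelled MS2 coat protein from 0.7 or 1.5 nM, doubling to 3 µM, without and then with constant ligand. Buffer: 100 mM Tris-HCl pH 7.5, 80 mM KCl, 4 mM MgCl2, BSA, DTT, yeast tRNA, Tween-20. Green signal was normalised to red-channel RNA signal and control-cluster median Fmax. Apparent Kd is the median of filtered per-cluster binding-curve fits.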

[1] = designed as: OFF switch for flavin mononucleotide, no ligand
[2] = ligand present: flavin mononucleotide, designed as: OFF switch for flavin mononucleotide
[3] = designed as: ON switch for flavin mononucleotide, no ligand
[4] = ligand present: flavin mononucleotide, designed as: ON switch for flavin mononucleotide

## GGUGCCAUGUAGAAGGCAGAUCUGAUUCAGAUCUGAGGAUAUACAUGAGGAUCACCCAUGUAAGGGCACCGCACGAGAGUGCAA
[1]
  apparent Kd: 6.56 nM
[2]
  apparent Kd: 10.2 nM

## AUUUAUGGCCAGAAGGACAUGAGGAUCACCCAUGUAGGAUAUGGACGAUUUUGCUCGGCGGUUCGUUAAGAAAGCACCGGUGGU
[3]
  apparent Kd: 16.5 nM
[4]
  apparent Kd: 7.39 nM

## AUGGACGUCGUAGGAUAUGUAGGAUUCUCCUACAUGAGGAUCACCCAUGUUGACAUGGAGGACGGACAGAAGGACGGUGUCCAU
[3]
  apparent Kd: 13.2 nM
[4]
  apparent Kd: 5.31 nM

## AAUAUGUUGCAGAAGGUUAUAUUUAUUUAGUACCUCAUGACAUGAGGAUCACCCAUGUUUUUGUUGAAGGAUAUGCAAUAUAUU
[1]
  apparent Kd: 17.1 nM
[2]
  apparent Kd: 13.7 nM

## UUACUCAUGUAAGGAUAUGCAGCCGAAACGGCUGCAGAAGGUACUAAAAUACAUGAGGAUCACCCAUGUCUUUUUAAUUUAGAU
[3]
  apparent Kd: 75.5 nM
[4]
  apparent Kd: 47.6 nM

## UUAAAUCAUGUAGGAUAUGCGUGGAGAAACUAUGCAGAAGGACAUGAGGAUCACCCAUGUGCUUCCGUCUGCGUACAGAUGGUA
[1]
  apparent Kd: 26.3 nM
[2]
  apparent Kd: 156 nM

## GUGAACAUGAGGAUCACCCAUGUAGCUCACUGCCAGUGGCUACAGGAUAUAGCACCUCGAGAGUGCUAGAAGGGUGGCCUAGAA
[3]
  apparent Kd: 106 nM
[4]
  apparent Kd: 33.9 nM

## CGCAACAUACAGAAGGAGUUAUUGAGAGGUUUACUAGGAUAUGUUCACAUGAGGAUCACCCAUGUCGUUUGGGAUUUUGUUGCG
[1]
  apparent Kd: 125 nM
[2]
  apparent Kd: 51.3 nM

## GGGCUUUGGGAGAAGGUACAUUAAAUUAGUUUAACAUGAGGAUCACCCAUGUAAGGAUAUCCCAUCUUGUAUUAUUAUACAGCC
[1]
  apparent Kd: 11 nM
[2]
  apparent Kd: 13.3 nM

## CGACGUUGGGAGAAGGAGUAAAAUACAUGAGGAUCACCCAUGUCAGGUGCUAGGAUAUCCUCGCGUGGCAGGGUCGGCCCGUGU
[3]
  apparent Kd: 97.2 nM
[4]
  apparent Kd: 32.7 nM

## GAUUUACAUGAGGAUCACCCAUGUGAGGAUAUGGAAUGGCUCAUUGUCUGAUUUCCUUCUAGAAGGCACAUCUG
[1]
  apparent Kd: 54.2 nM
[2]
  apparent Kd: 54.9 nM

## GAGCGAAAGCUCAAUGUCGAUAGCAGAAGGACAUGAAAAUACAUGAAAACAUGAGGAUCACCCAUGUAGGAUAUGCUAUCGACU
[1]
  apparent Kd: 8.75 nM
[2]
  apparent Kd: 89.4 nM

## AAGAAACAUGAGGAUCACCCAUGUGAGGAUAUGUAAAAGAAAAGAAAAUAAAGAAGAAACAGAAGGCACAAAGG
[1]
  apparent Kd: 40.2 nM
[2]
  apparent Kd: 64.4 nM

## AUCAUGUCAGGAUAUGUGAUAUGGAUCUUCGGAUCAAGUUCACAGAAGGGACAUGAGGAUCACCCAUGUCGAAC
[1]
  apparent Kd: 50.6 nM
[2]
  apparent Kd: 91.7 nM

## UUGUUGUAUGUAGGAUAUGCAUGUUAUUAUUAUGCAGAAGGACAUGAGGAUCACCCAUGUGUAUUAUUAUUAUAUAUUAUAUAU
[1]
  apparent Kd: 20.9 nM
[2]
  apparent Kd: 23.3 nM

## AGAUCACAUGAGGAUCACCCAUGUGAGGAUAUGAUACUAUGUACUUCGGUACAUAGUAUCAGAAGGCAUGUGAA
[1]
  apparent Kd: 43.5 nM
[2]
  apparent Kd: 41.1 nM

## AGCCGUGUACAGAAGGGCGACAUGAGGAUCACCCAUGUCUCCUUGUUGGUCGUAGGAUAUGUACCGUGGCUCUCUACUGUGGGA
[1]
  apparent Kd: 5.96 nM
[2]
  apparent Kd: 7.28 nM

## CGGUUCUGAGGAUAUCCACCCUCAUACAUGAGGAUCACCCAUGUUCACCCUUGGGUUCCCGGAGAAGGCAGUUUUC
[1]
  apparent Kd: 233 nM
[2]
  apparent Kd: 570 nM

## AAAUACCAAGGAUAUACAUGAGGAUCACCCAUGUACAAACCCGUGGAACGGAUCUUUGGUAGAAGGUGGACAUA
[1]
  apparent Kd: 13.9 nM
[2]
  apparent Kd: 11.9 nM

## GGGCGUGAAGGAUAUACAUGAGGAUCACCCAUGUGGGAGGAGAGUGGUGAGGAGGCUGGUAGAAGGUCAGGAUG
[1]
  apparent Kd: 44.8 nM
[2]
  apparent Kd: 36.8 nM

## AUAUAUAGUGUGAGGAUAUGCUGGUCCUUGGAUCAGCAGAAGGCACAUGAGGAUCACCCAUGUAGUUUAUUUUA
[1]
  apparent Kd: 31.7 nM
[2]
  apparent Kd: 76.7 nM

## GGGUACAUCGGAGGAUAUCAUGUAAAUACAUGAGGAUCACCCAUGUCGAUGGAGACAUCGGAGAUUGAGAAGGCCCAUGUACCG
[3]
  apparent Kd: 199 nM
[4]
  apparent Kd: 10.8 nM

## GGAUGAGCGAUAGGAUAUGCUGGGAUUGAAUGGGUAGAAGGAUUUCUAGUGGGAAAGACAUGAGGAUCACCCAUGUCGCGGACC
[3]
  apparent Kd: 30.3 nM
[4]
  apparent Kd: 29.4 nM

## UUUCAGUCAGGAUAUCGUUAAUUUAAUUGUUUGUUUUAGUUCGAGAAGGGACAUGAGGAUCACCCAUGUACUUU
[1]
  apparent Kd: 20 nM
[2]
  apparent Kd: 20 nM

## GAGUAGAUCCGAGGAUAUACAAUCCGGAAACGGUACAUGAGGAUCACCCAUGUAGAAGGCGGAUCUACAGGUACUAAAGUACCC
[1]
  apparent Kd: 5.73 nM
[2]
  apparent Kd: 8.11 nM

## ACAUACUAUCGAGGAUAUCGGUAAGAAAAGUUACGAGAAGGCGAUUAUAAAUUUAUAUUAUUAUACAUGAGGAUCACCCAUGUA
[3]
  apparent Kd: 20.9 nM
[4]
  apparent Kd: 21.3 nM

## CAGGUAGACUGAGGAUAUACAGACCUAGUCUAUCUAGGUCAAUUCCUUACAUGAGGAUCACCCAUGUAGAAGGCAGUCUGCCUG
[1]
  apparent Kd: 18.7 nM
[2]
  apparent Kd: 38.8 nM

## CUAUAUAAUGCCUCAUGUACAUGAGGAUCACCCAUGUUAACUUAGGAUAUAUUUAUAUUGAUAGAGUAGAAGGAAGUACUAUUU
[1]
  apparent Kd: 14.2 nM
[2]
  apparent Kd: 12.9 nM

## GUGGUCAGACAUGAGGAUCACCCAUGUGGAAUAAAUAACACACAGGAUAUCGAAUAUAAAAUAUACGAGAAGGGUGGAUUGGUG
[3]
  apparent Kd: 388 nM
[4]
  apparent Kd: 209 nM

## UUGCCUGCGUGUCGCCGGUUUGGACAGGAUAUCCACAUGAGGAUCACCCAUGUCUAACAAAAUACGGAGAAGGGUCCUAGCGGU
[3]
  apparent Kd: 39 nM
[4]
  apparent Kd: 6.55 nM

## CCAGGCUUCGAGAAGGACAUGAGGAUCACCCAUGUGCGUGUGAAGCAGCCGUGAGGCUGCAUCAUGUAGGAUAUCGGAGUCUGG
[1]
  apparent Kd: 71.9 nM
[2]
  apparent Kd: 499 nM

## ACAUGAGGAUCACCCAUGUAUUACAUGGUUAAGUUUAUAAACAGAAGGCGAUAAUACUUAUUGUUCGAGGAUAUGUAAUCAAUU
[1]
  apparent Kd: 113 nM
[2]
  apparent Kd: 84.1 nM

## CGAGUUUUUGAGAAGGCAUAUAAUAAGAUUUCCCAUGUUAACAUGAGGAUCACCCAUGUUUAGUAUGAGGAUAUCAGUAGGUCG
[1]
  apparent Kd: 5.79 nM
[2]
  apparent Kd: 5.8 nM

## GUAGCUAUCGGAGGAUAUUCAUACCGGAAACGGACAUGAGGAUCACCCAUGUCGCGAAAGCGUUGGGAGAAGGCCGAUAGCUAC
[3]
  apparent Kd: 237 nM
[4]
  apparent Kd: 21.4 nM

## GUAAUUACGAGAGGAUAUUGACAUGAGGAUCACCCAUGUAUUUGGGAGUGUUCACUGAAUUCUUACGAGAAGGCUCGUAAAUAC
[1]
  apparent Kd: 213 nM
[2]
  apparent Kd: 214 nM

## CAGGAUAGAGGAUAUACAUAGAUACAGAUUCAUGUGGUCCUACAUGAGGAUCACCCAUGUAGAAGGCUAUCCUG
[1]
  apparent Kd: 166 nM
[2]
  apparent Kd: 30 nM

## UUUGUUUUGGUAGGAUAUACUUUUAUUUUCUCUUUCCUUACAUGAGGAUCACCCAUGUUUACAUUGUAGAAGGACCACUUUGUU
[1]
  apparent Kd: 20.8 nM
[2]
  apparent Kd: 18.8 nM

## GCUGCGUACGCAGGAUAUACAUGAGGAUCACCCAUGUAACUCGAACUCUAAGCGGGUGCGCGCAUGUAGAAGGGCGGGCGAGCC
[1]
  apparent Kd: 35 nM
[2]
  apparent Kd: 67.9 nM

## GUUAAUUAGUGAGGAUAUACAGAGAGUGAAGCUGUAGAAGGCACAUUCCUCAAGACAUGAGGAUCACCCAUGUGAUAAUAAGAU
[1]
  apparent Kd: 37.4 nM
[2]
  apparent Kd: 105 nM

## UCCGUGUGAGGAUAUUACGCUGUUCGGGAAACGCUCAUAGGUAAGAAGGCACAUGAGGAUCACCCAUGUCCAUA
[1]
  apparent Kd: 23.7 nM
[2]
  apparent Kd: 54.8 nM

## AGGAUCCUAUCAAGACAAAUGUACAUGAGGAUCACCCAUGUGCAGGAUAUAGCUAGUUACGGUGGUUAGAAGGGCACGCCAAAA
[1]
  apparent Kd: 8.98 nM
[2]
  apparent Kd: 13.3 nM

## UGCUGGGAAUCAGGAUAUACGUGGUAUCCUGAGCACAUGAGGAUCACCCAUGUAGAAGGGAUUCCGCGGUGAGAUUCCGAAACA
[1]
  apparent Kd: 4.97 nM
[2]
  apparent Kd: 5.45 nM

## AAAAAACAUGAGGAUCACCCAUGUGAGGAUAUGCUAAAAAAAUCCGCAUGAAAAAAUAGCAGAAGGCACAUAAA
[1]
  apparent Kd: 32.9 nM
[2]
  apparent Kd: 106 nM

## UGCUUCGUGUAAGGAUAUGCUGCCGUUUCGGCUGCAGAAGGUACUAUAAUACAUGAGGAUCACCCAUGUCUCUCGCUUUGCGGG
[3]
  apparent Kd: 55.9 nM
[4]
  apparent Kd: 26.6 nM

## GCCGAAGGACCCUGACGGGUCGGCUAGGAUAUACAUGAGGAUCACCCAUGUGCGGUUAUUCACGAGUAGAAGGAGCCUCGGCAA
[1]
  apparent Kd: 101 nM
[2]
  apparent Kd: 80.9 nM

## GCUUUAUAGAUCCAUUUUAACAACAUGAGGAUCACCCAUGUGCAGGAUAUCGUUUGUUUUAUAUUCGAGAAGGGCAAAUUCAUC
[1]
  apparent Kd: 37.9 nM
[2]
  apparent Kd: 93.1 nM

## GGAUAGGACAGAGGAUAUACGUGGUAGAGAUACUAGCAAAAUUUCCUCACAUGAGGAUCACCCAUGUAGAAGGCUGUCCUAUCG
[1]
  apparent Kd: 532 nM
[2]
  apparent Kd: 19.1 nM

## AGUAGAUCAGGAUAUACGUGAAAGGUCAAAGUGUCCCUUCUACAUGAGGAUCACCCAUGUAGAAGGGAUCUACA
[1]
  apparent Kd: 12.8 nM
[2]
  apparent Kd: 12.5 nM
